Source: ChEMBL document CHEMBL2021824, “Structural modifications modulate stability of glutathione-activated arylated diazeniumdiolate prodrugs” (Bioorg Med Chem, 2012)
Active and inactive are the calls of the source. The calls are words filed in the database; no cut-off is given here.

Columns and labels:
[1] = test system: NCI-H1703; assay: Antiproliferative activity against human NCI-H1703 cells after 48 hrs by MTT assay; assay type: functional, cell-based; details: NCI-H1703, 48 h
[2] = Prodrug activation assessed as GSH-induced nitric oxide production per mol of the compound by chemiluminescence assay; assay type: physicochemical
How it was run: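 Phosphate buffer, pH 7.4, containing 4 mM GSH at 37 °C was sparged with inert gas until the detector response was steady. The prodrug was then injected and NO release followed over time. The release curve was integrated to give mol NO per mol compound, reported as mean (SE).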

[3] = Half life of the compound in GSH-containing buffer; assay type: physicochemical
How it was run: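 Loss of the diazeniumdiolate chromophore followed by UV-visible spectrophotometry at 37 °C. Absorbance was tracked at each compound's λmax. kobs came from a first-order exponential fit and half-life was derived from it. Mean (SE).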

[4] = test system: NCI-H1703; assay: Induction of apoptosis in human NCI-H1703 cells assessed as cleaved of caspase 7 level at 1 uM after 4 hrs by Western blotting analysis; assay type: functional, cell-based
How it was run: (§1)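 H1703 lung adenocarcinoma cells exposed to 1 μM compound for 4 h. Western blots probed for phospho-SAPK/JNK, phospho-c-jun, ATF3, PARP (full-length and 89-kDa cleaved fragment) and cleaved effector caspases 3 and 7.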

[5] = test system: NCI-H1703; assay: Metabolic stability in human NCI-H1703 cells assessed as formation of arylated GSH at 5 uM after 30 mins by LC/MS analysis; assay type: ADME, cell-based; details: nci-h1703, 0.5 h
How it was run: (§2)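 H1703 cells plated in flasks and incubated overnight at 37 °C, then treated with 5 μM compound for 5, 30 or 60 min. Cells lysed by scraping in 10 mM HCl with freeze-thaw cycles, then deproteinized with 5-sulfosalicylic acid and centrifuged. Supernatant analyzed by LC/MS with positive APCI on a C18 column using a water/acetonitrile/0.1% formic acid gradient. Extracted ion chromatograms tracked parent and arylated GSH.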

[6] = test system: H1703; assay: Induction of SAPK/JNK phosphorylation in human H1703 cells at 1 uM after 4 hrs by Western blotting analysis; assay type: cell-based; how it was run: as §1
[7] = test system: NCI-H1703; assay: Metabolic stability in human NCI-H1703 cells assessed as formation of arylated GSH at 5 uM after 5 mins by LC/MS analysis; assay type: ADME, cell-based; details: nci-h1703, 5 min; how it was run: as §2
[8] = test system: NCI-H1703; assay: Induction of apoptosis in human NCI-H1703 cells assessed as cleaved of caspase 3 level at 1 uM after 4 hrs by Western blotting analysis; assay type: functional, cell-based; how it was run: as §1
[9] = test system: NCI-H1703; assay: Induction of apoptosis in human NCI-H1703 cells assessed as PARP cleavage at 1 uM after 4 hrs by Western blotting analysis; assay type: functional, cell-based; how it was run: as §1
[10] = test system: H1703; assay: Induction of SAPK/JNK-mediated c-jun phosphorylation in human H1703 cells at 1 uM after 4 hrs by Western blotting analysis; assay type: cell-based; how it was run: as §1
[11] = Induction of SAPK/JNK-mediated ATF3 upregulation in human H1703 cells at 1 uM after 4 hrs by Western blotting analysis; assay type: cell-based; how it was run: as §1
[12] = test system: NCI-H1703; assay: Antitumor activity against human NCI-H1703 cells xenografted in athymic NCr-nu/nu mouse at 20 umol/kg, ip 5 times a week for 4-weeks relative to control; assay type: functional, organism-based
How it was run: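 H1703 cells implanted in the flank of 7-week-old female athymic NCr-nu/nu mice. Dosing started once tumors reached 2 × 2 × 2 mm3 (typically four weeks). Compound was given as Pluronic P123 micelles at 20 μmol/kg ip, five times a week for four weeks. Vehicle controls received 2.25% Pluronic P123 in PBS. Tumors measured by caliper and body weights tracked. Welch-corrected t-test.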

[13] = test system: NCI-H1703; assay: Metabolic stability in human NCI-H1703 cells assessed as formation of arylated GSH at 5 uM after 60 mins by LC/MS analysis; assay type: ADME, cell-based; details: nci-h1703, 1 h; how it was run: as §2

Compound	IC50 [1] [nM]	NO yield [2] [mol/mol]	t1/2 [3] [min]	also measured
CCOC(=O)N1CCN(/[N+]([O-])=N/Oc2ccc(C#N)cc2[N+](=O)[O-])CC1	730	2.02	22.1	
CCOC(=O)N1CCCN(/[N+]([O-])=N/Oc2ccc([N+](=O)[O-])cc2C#N)CC1	2620	2.01	66	
CCOC(=O)N1CCN(/[N+]([O-])=N/Oc2ccc([N+](=O)[O-])cc2C#N)CC1	550	2.04	33.6	Activity [4]: Active; Stability [5]: Stable; Activity [6]: Active; Stability [7]: Stable; Activity [8]: Active; Activity [9]: Active; Activity [10]: Active; Activity [11]: Active; Activity [12]: Active; Stability [13]: Unstable
CCOC(=O)N1CCCN(/[N+]([O-])=N/Oc2ccc(C#N)cc2[N+](=O)[O-])CC1	680	1.96	42.6	
CCOC(=O)N1CCN(/[N+]([O-])=N/Oc2ccc([N+](=O)[O-])cc2[N+](=O)[O-])CC1	1080	1.96		
CCOC(=O)N1CCCN(/[N+]([O-])=N/Oc2ccc([N+](=O)[O-])cc2[N+](=O)[O-])CC1		2		
CCOC(=O)N1CCN(/[N+]([O-])=N/Oc2ccc(C#N)cc2C#N)CC1	> 20000		918	
